Reference: ChEMBL document CHEMBL4364265, “Oridonin derivatives as potential anticancer drug candidates triggering apoptosis through mitochondrial pathway in the liver cancer cells” (Eur J Med Chem, 2019)
The source made the active and inactive calls. The calls are words filed in the database; no cut-off is given here.

What was measured:
HepG2 [1] = test: Antiproliferative activity against human HepG2 cells incubated for 72 hrs by CCK8 cells; assay type: functional, cell-based; conditions: HepG2, 72 h
In short: (§1)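 CCK-8 proliferation assay. 10,000 cells per well were preincubated 24 h at 37 °C with 5% CO2, then given compound dissolved in DMSO and incubated 72 h. CCK-8 was added for 4 h and absorbance read at 450 nm. IC50 was taken from dose-response curves as mean ± SEM of at least three independent experiments, with paclitaxel as positive control. HepG2 and L-O2 were grown in DMEM/10% FBS; A549 and RPMI-8226 in RPMI 1640/10% FBS.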

RPMI-8226 = test: Antiproliferative activity against human RPMI8226 cells incubated for 72 hrs by CCK8 cells; assay type: functional, cell-based; conditions: RPMI-8226, 72 h; in short: as §1
A549 = test: Antiproliferative activity against human A549 cells incubated for 72 hrs by CCK8 cells; assay type: functional, cell-based; conditions: A549, 72 h; in short: as §1
PLC-PRF-5 [2] = test: Antiproliferative activity against human PLC/PRF/5 cells incubated for 72 hrs by CCK8 cells; assay type: functional, cell-based; conditions: PLC-PRF-5, 72 h
L02 = test: Cytotoxicity against human LO2 cells incubated for 72 hrs by CCK8 cells; assay type: cell-based; conditions: L02, 72 h; in short: as §1
[3] = Selectivity index, ratio of IC50 for human LO2 cells to IC50 for human PLC/PRF/5 cells
In short: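 L-O2 and PLC/PRF/5 cells were grown in DMEM with 10% FBS at 37 °C and 5% CO₂. For CCK-8 proliferation, 10,000 cells per well were pre-incubated 24 h, then exposed to compound in DMSO for 72 h. CCK-8 was added for 4 h and A450 read. IC50 came from dose–response curves; SI is IC50(L-O2)/IC50(PLC/PRF/5).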

HepG2 [4] = test: Inhibition of colony formation in human HepG2 cells at 0.1 to 1 uM incubated for 10 days by crystal violet staining based microscopic method; assay type: functional, cell-based
In short: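 Five hundred cells plated per 30 mm dish and left 12 h. Medium with compound was added (0, 0.1, 0.5, 1 µM) or DMSO as negative control, and cells grew 10 days. Colonies were fixed in methanol 15 min, stained with 0.1% crystal violet 15 min, photographed and counted. Colony size was checked by microscope. Relative colony number is mean ± SD of ≥3 independent experiments.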

PLC-PRF-5 [5] = test: Antitumour activity against human PLC/PRF/5 cells xenografted in nude mouse assessed as reduction in tumour weight at 10 mg/kg, iv administrated once every 3 days for 4 weeks relative to control; assay type: functional
In short: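 PLC/PRF/5 xenograft. 2 × 10^7 cells in 0.2 mL saline were injected s.c. into the right forelimb of nude mice. At about 120 mm3, mice were randomized into 3 groups of 6 and dosed i.v. at 10 mg/kg once every three days for 4 weeks. Vehicle was 10% N-methylpyrrolidone/12% Tween-80/78% saline. Volume (a×b²/2) and body weight were recorded daily, and tumors were excised and weighed at the end.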

PLC-PRF-5 [6] = test: Inhibition of colony formation in human PLC/PRF/5 cells assessed as decrease in colony size at 0.1 to 1 uM incubated for 10 days by crystal violet staining based microscopic method
HepG2 [7] = test: Antiproliferative activity against human HepG2 cells incubated for 72 hrs in presence of oridonin by CCK8 cells; assay type: functional, cell-based; conditions: HepG2, 72 h
PLC-PRF-5 [8] = test: Antiproliferative activity against human PLC/PRF/5 cells incubated for 72 hrs in presence of oridonin by CCK8 cells; assay type: functional, cell-based; conditions: PLC-PRF-5, 72 h

SMILES	IC50 (HepG2 [1]) [µM]	IC50 (RPMI-8226) [µM]	IC50 (A549) [µM]	also measured
C=C1C(=O)[C@]23[C@H](OC(=O)c4cc(F)ccc4F)[C@H]1CC[C@H]2[C@@]12CO[C@]3(O)[C@@H](O)[C@@H]1C(C)(C)CC[C@@H]2O	26	12.2	10.7	–
C=C1C(=O)[C@]23[C@H](OC(=O)Cc4cc(OC)c(OC)c(OC)c4)[C@H]1CC[C@H]2[C@@]12CO[C@]3(O)[C@@H](O)[C@@H]1C(C)(C)CC[C@@H]2O	8.79	10.9	37.5	–
C=C1C(=O)[C@]23[C@H](OC(=O)c4ccc(F)c(NC(=O)c5ccc(OC)c(OCc6ccccc6)c5)c4)[C@H]1CC[C@H]2[C@@]12CO[C@]3(O)[C@@H](O)[C@@H]1C(C)(C)CC[C@@H]2O	8.2	6.71	11	–
C=C1C(=O)[C@@]23C(=O)[C@@H](OC(C)=O)[C@@H]4C(C)(C)CC[C@H](OC(C)=O)[C@@]4(COC(C)=O)[C@@H]2CC[C@@H]1[C@H]3OC(C)=O	5.4	13.9	10.5	–
C=C1C(=O)[C@]23[C@H](OC(=O)CCCCC4CCSS4)[C@H]1CC[C@H]2[C@@]12CO[C@]3(O)[C@@H](O)[C@@H]1C(C)(C)CC[C@@H]2O (some centres not stated)	32.3	> 100	> 100	–
C=C1C(=O)[C@]23[C@H](O)[C@H]1CC[C@H]2[C@@]12CO[C@]3(O)[C@@H](O)[C@@H]1C(C)(C)CC[C@@H]2O [ORIDONIN]	8.12	9.25	30.4	IC50 (PLC-PRF-5 [2]): 7.41 µM; IC50 (L02): 17.5 µM; Ratio IC50 [3]: 2.4; inhibition (HepG2 [4]): Active; Activity (PLC-PRF-5 [5]): inactive; inhibition (PLC-PRF-5 [6]): Active
C=C1C(=O)[C@]23[C@H](OC(=O)c4ccc(OCc5ccccc5)cc4F)[C@H]1CC[C@H]2[C@@]12CO[C@]3(O)[C@@H](O)[C@@H]1C(C)(C)CC[C@@H]2O	16	17.5	14	–
C=C1C(=O)[C@]23[C@H](OC(=O)c4cccnc4Cl)[C@H]1CC[C@H]2[C@@]12CO[C@]3(O)[C@@H](O)[C@@H]1C(C)(C)CC[C@@H]2O	27.5	15.8	31.1	–
C=C1C(=O)[C@]23[C@H](OC(=O)c4ccc(CCl)cc4)[C@H]1CC[C@H]2[C@@]12CO[C@]3(O)[C@@H](O)[C@@H]1C(C)(C)CC[C@@H]2O	5.66	5.01	16.7	–
C=C1C(=O)[C@]23[C@H](OC(=O)CCc4ccc(OC)c(OC)c4)[C@H]1CC[C@H]2[C@@]12CO[C@]3(O)[C@@H](O)[C@@H]1C(C)(C)CC[C@@H]2O	9.63	10.1	22.8	–
C=C1C(=O)[C@]23[C@H](O)[C@H]1CC[C@H]2[C@@]12CO[C@@]3(O)[C@@H](O)[C@@H]1C(C)(C)CC[C@@H]2OC(C)=O	5.67	11	10.9	–
C=C1C(=O)[C@]23[C@H](OC(=O)c4ccc(OC)c(OCCBr)c4)[C@H]1CC[C@H]2[C@@]12CO[C@]3(O)[C@@H](O)[C@@H]1C(C)(C)CC[C@@H]2O	9.76	8.65	11.5	–
C=C1C(=O)[C@]23[C@H](OC(=O)/C=C/c4cc(OC)c(OC)c(OC)c4)[C@H]1CC[C@H]2[C@@]12CO[C@]3(O)[C@@H](O)[C@@H]1C(C)(C)CC[C@@H]2O	5.98	5.98	8.8	–
C=C1C(=O)[C@]23[C@H](OC(=O)c4ccc(F)cc4)[C@H]1CC[C@H]2[C@@]12CO[C@]3(O)[C@@H](O)[C@@H]1C(C)(C)CC[C@@H]2O	3.1	14.3	14.7	–
C=C1C(=O)[C@]23[C@H](O)[C@H]1CC[C@H]2[C@@]12CO[C@]3(O)[C@@H](OC(C)=O)[C@@H]1C(C)(C)CC[C@@H]2OC(C)=O	12.3	13	10.5	–
C=C1C(=O)[C@]23[C@H](OC(=O)CCc4ccc(OC)cc4)[C@H]1CC[C@H]2[C@@]12CO[C@]3(O)[C@@H](O)[C@@H]1C(C)(C)CC[C@@H]2O	8.99	9.42	14	–
C=C1C(=O)[C@]23[C@H](OC(=O)CCc4cc(OC)c(OC)c(OC)c4)[C@H]1CC[C@H]2[C@@]12CO[C@]3(O)[C@@H](O)[C@@H]1C(C)(C)CC[C@@H]2O	12.6	12.4	11	–
COc1ccc(/C=C/C(=O)O)cc1 [4-METHOXYCINNAMIC ACID]	> 100	–	–	IC50 (PLC-PRF-5 [2]): > 100 µM; IC50 (HepG2 [7]): 8.56 µM; IC50 (PLC-PRF-5 [8]): 6.55 µM
C=C1C(=O)[C@@]23C(=O)[C@H]4OC[C@]5([C@@H](OC(C)=O)CCC(C)(C)[C@@H]45)[C@@H]2CC[C@@H]1[C@H]3O	2.07	–	–	–
C=C1C(=O)[C@]23[C@H](OC(=O)/C=C/c4ccc(OC)c(OC)c4)[C@H]1CC[C@H]2[C@@]12CO[C@]3(O)[C@@H](O)[C@@H]1C(C)(C)CC[C@@H]2O	1.98	5.77	24.9	IC50 (PLC-PRF-5 [2]): 1.03 µM; IC50 (L02): 1.85 µM; Ratio IC50 [3]: 1.8; inhibition (HepG2 [4]): Active
C=C1C(=O)[C@]23[C@H](OC(=O)c4ccc(F)c(NC(=O)c5ccc(OC(F)(F)F)cc5)c4)[C@H]1CC[C@H]2[C@@]12CO[C@]3(O)[C@@H](O)[C@@H]1C(C)(C)CC[C@@H]2O	6.54	10.5	20.9	–
CC(=O)O[C@H]1C(=O)[C@@]2(C)[C@H]([C@H](OC(=O)c3ccccc3)[C@]3(O)C[C@H](OC(=O)[C@H](O)[C@@H](NC(=O)c4ccccc4)c4ccccc4)C(C)=C1C3(C)C)[C@]1(OC(C)=O)CO[C@@H]1C[C@@H]2O [PACLITAXEL]	0.18	1.53	0.39	–
C=C1C(=O)[C@]23[C@H](OC(=O)[C@H](CC(C)C)NC(=O)OC(C)(C)C)[C@H]1CC[C@H]2[C@@]12CO[C@]3(O)[C@@H](O)[C@@H]1C(C)(C)CC[C@@H]2O	0.98	–	–	IC50 (PLC-PRF-5 [2]): 2.67 µM; IC50 (L02): 6.3 µM; Ratio IC50 [3]: 2.4; inhibition (HepG2 [4]): Active
C=C1C(=O)[C@]23[C@H](OC(=O)c4ccc(F)c(F)c4F)[C@H]1CC[C@H]2[C@@]12CO[C@]3(O)[C@@H](O)[C@@H]1C(C)(C)CC[C@@H]2O	15.4	14.7	12.4	–
C=C1C(=O)[C@]23[C@H](OC(=O)[C@@H]4OC(c5ccc(OC)cc5)N(C(=O)OC(C)(C)C)[C@H]4c4ccccc4)[C@H]1CC[C@H]2[C@@]12CO[C@]3(O)[C@@H](O)[C@@H]1C(C)(C)CC[C@@H]2O (some centres not stated)	44.6	16.6	22.6	–
C=C1C(=O)[C@]23[C@H](OC(=O)c4ccc(F)c(NC(=O)Cc5ccc(OC)c(OC)c5)c4)[C@H]1CC[C@H]2[C@@]12CO[C@]3(O)[C@@H](O)[C@@H]1C(C)(C)CC[C@@H]2O	3.76	19	17.2	–
C=C1C(=O)[C@]23[C@H](OC(=O)c4ccc(C#N)cc4)[C@H]1CC[C@H]2[C@@]12CO[C@]3(O)[C@@H](O)[C@@H]1C(C)(C)CC[C@@H]2O	36.6	35.2	17.4	–
